Results on 29 molecules are retold here after the M2OR odorant receptor database.

This experiment concerns the target T1, OR1A2 (Homo sapiens) (UniProt Q9Y585).
T1 sequence (whole entry): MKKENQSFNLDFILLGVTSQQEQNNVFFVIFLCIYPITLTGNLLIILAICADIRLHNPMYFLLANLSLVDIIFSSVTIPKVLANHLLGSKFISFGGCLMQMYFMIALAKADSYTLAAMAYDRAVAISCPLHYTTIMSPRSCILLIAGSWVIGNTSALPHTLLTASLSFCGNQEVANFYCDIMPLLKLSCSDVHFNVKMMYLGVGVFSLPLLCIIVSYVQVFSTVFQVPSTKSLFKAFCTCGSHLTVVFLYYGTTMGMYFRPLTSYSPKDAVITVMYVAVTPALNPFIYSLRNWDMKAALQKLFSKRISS
To be noted: stereoisomer not certain. The procedure, abridged: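 Assay methods differ from source to source, frequently being transient luciferase assays in mammalian cell lines. For each receptor–molecule pair, the label responsive (active) applies when the original authors judged the measured signal statistically different from baseline, and non-responsive (inactive) applies otherwise.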
Take `CC(CC=O)CCCC(C)(C)O` (centres undefined): the “odorant receptor agonist call” value was “active”.

Take `CCCCCCC(=O)[O-].[H+]`: the “odorant receptor agonist call” value was “inactive”.

For `CC(=O)C=CC1C(C)=CCCC1(C)C` (centres undefined), the “odorant receptor agonist call” value was “active”.

As for `CCCCC(=O)O`, the “odorant receptor agonist call” value was “inactive”.

With `C=CC(C)(O)CCC=C(C)CCC=C(C)C` (centres undefined), the “odorant receptor agonist call” value was “active”.

Take `CCCCCCCCCO`: the “odorant receptor agonist call” value is “inactive”.

For `CCCCCC=O`, the “odorant receptor agonist call” value was “inactive”.

In the case of `CCCCCCCCC(=O)O`, the “odorant receptor agonist call” value was “inactive”.

Regarding `CN(C)C`, the “odorant receptor agonist call” value is “inactive”.

With `C=CC(=O)CCCCC`, the “odorant receptor agonist call” value was “active”.

For the molecule `CCC(C)c1nccnc1OC` (centres undefined), the “odorant receptor agonist call” value was “inactive”.

On to `CC(=O)C=CC1=C(C)CCCC1(C)C`, for which the “odorant receptor agonist call” value was “active”.

As for `COc1ccccc1`, the “odorant receptor agonist call” value is “inactive”.

As to `C=CC(O)CCCCC` (centres undefined), the “odorant receptor agonist call” value is “inactive”.

Regarding `COC(C=C(C)CCC=C(C)C)OC`, the “odorant receptor agonist call” value was “inactive”.

Take `C1CCNC1`: the “odorant receptor agonist call” value is “inactive”.

As to `O=C([O-])CCC(=O)[O-].[H+].[H+]`, the “odorant receptor agonist call” value was “inactive”.

Regarding `CC(C)=CCCC(C)CCO` (centres undefined), the “odorant receptor agonist call” value was “active”.

`CCc1ncc(C)nc1CC`: the “odorant receptor agonist call” value was “inactive”.

For the molecule `CCCCCC=CC=CC=O`, the “odorant receptor agonist call” value is “active”.

For `CC=CC(=O)C1=C(C)C=CCC1(C)C`, the “odorant receptor agonist call” value was “inactive”.

Turning to `COc1nccnc1C(C)C`, the “odorant receptor agonist call” value was “inactive”.

With `CC=CC(=O)C1=C(C)CCCC1(C)C`, the “odorant receptor agonist call” value was “inactive”.

As for `CCc1cnccn1`, the “odorant receptor agonist call” value was “inactive”.

Take `CCC=CCCCCCC=O`: the “odorant receptor agonist call” value is “active”.

For `COc1nccnc1CC(C)C`, the “odorant receptor agonist call” value is “inactive”.

Turning to `CC(C)=CCCC(C)=CC#N`, the “odorant receptor agonist call” value was “inactive”.

As to `C=CC(C)=CCC=C(C)CCC=C(C)C`, the “odorant receptor agonist call” value is “inactive”.

Consider `C=CC(=O)CC`, for which the “odorant receptor agonist call” value is “inactive”.
